Here are results for 23 compounds from ChEMBL document CHEMBL1138047, “Synthesis and biological evaluation of 2-amino-3-(3',4',5'-trimethoxybenzoyl)-5-aryl thiophenes as a new class of potent antitubulin agents” (J Med Chem, 2006).

The structures appear in SMILES notation. Calls of active or inactive are those of the source. The rule behind the calls is not given here. Bounds are passed on as bounds.

The subject of test [1] is K562. Description: Antiproliferative activity against human K562 cell line. The format is functional, cell-based. A digest of the protocol:
(§1)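 Exponentially growing cells in RPMI 1640 with 10% fetal calf serum, 2 mM L-glutamine, […], penicillin/streptomycin were exposed to increasing drug concentrations (DMSO stock 1 mg/mL, final DMSO ≤0.01%, matched DMSO controls). Cells counted by Coulter counter after 48 h. IC50 = concentration giving 50% inhibition versus untreated controls. Duplicate cultures per concentration, ≥3 independent experiments, mean ± SE.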

In test [2] the test system is L1210. The experiment in a line: Antiproliferative activity against mouse L1210 cell line. The format is functional, cell-based. A digest of the protocol:
as §1

The target in test [3] is Tubulin (Bos taurus, UniProt Q6B856+Q862L2+Q862F3). Description: Inhibition of tubulin polymerization in bovine brain by tubulin assembly assay. A digest of the protocol:
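Purified bovine brain tubulin (10 µM) in glutamate buffer was preincubated with a concentration range of compound at 30 °C, then cooled to 0 °C. GTP was added, the mixture rewarmed to 30 °C and assembly followed by turbidity.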

The test system of test [4] is Tubulin (Bos taurus). The experiment in a line: Inhibition of [3H]colchicine binding to tubulin at 1 uM.
Test [5] has as its system K562. Description: Induction of apoptosis in K562 cell line. The test is classed as functional, Homo sapiens.
The subject of test [6] is K562. The experiment in a line: Cell cycle arrest in K562 cells at sub-G1 phase cell. The test is classed as functional, cell-based. The following applies: Homo sapiens. A digest of the protocol:
(§2)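 K562 cells cultured with compound at 3 or 10 nM, or at levels giving 50% and 75% growth inhibition, versus untreated cells. Cells (1 × 10⁶) stained with propidium iodide for 30 min. Sub-G1 (DNA-breakage) fraction measured by flow cytometry.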

Test [7] deals with K562. Description: Cell cycle arrest in K562 cells at sub-G1 phase cell at 3 nM. The format is functional, cell-based. The following applies: Homo sapiens. A digest of the protocol: as §2
The subject of test [8] is K562. Description: Cell cycle arrest in K562 cells at sub-G1 phase cell at 10 nM. The following applies: Homo sapiens. The format is functional, cell-based. A digest of the protocol: as §2
In test [9] the test system is K562. Description: Cell cycle arrest in K562 cells at G2/M phase. The test is classed as functional, cell-based. As to conditions: Homo sapiens. A digest of the protocol: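 K562 cells cultured 24 h with compound at concentrations giving 25%, 50% and 75% growth inhibition, or without compound. Cells (1 × 10⁶) stained with propidium iodide for 30 min and analysed by flow cytometry for G1, S, G2/M and sub-G1 fractions. DMSO vehicle.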

In the case of `COc1cc(C(=O)c2c(C)csc2N)cc(OC)c1OC`, the IC50 (usually the concentration that gives 50% inhibition) in test [1] worked out at 219 nM; in test [2], 262 nM.
For `COc1ccc(-c2cc(C(=O)c3cc(OC)c(OC)c(OC)c3)c(N)s2)cc1`, the IC50 in test [3] was found to be 1700 nM; in [1], 4.47 nM; in test [2], 6.52 nM. Besides, the inhibition (usually the percentage by which the read-out fell short of the control) in test [4] is 64%.
For the compound `COc1cc(C(=O)c2cc(Br)sc2N)cc(OC)c1OC`, the results for the IC50 in test [1] and in test [2] were 1680 nM and 4250 nM, respectively.
On to `COc1cc(C(=O)c2c(N)sc(-c3ccccc3)c2C)cc(OC)c1OC`, for which the IC50 was determined as 2200 nM in [3], 6.42 nM in test [1] and 18.2 nM in test [2]. In test [4], this compound returned an inhibition of 37%.
In the case of `COc1cccc(-c2cc(C(=O)c3cc(OC)c(OC)c(OC)c3)c(N)s2)c1`, the IC50 in [3] was found to be 1700 nM; in test [1], 10.1 nM; in [2], 20.8 nM. Moreover, the inhibition in test [4] came to 58%.
As to `COc1cc(C(=O)c2cc(-c3ccc(C(F)(F)F)cc3)sc2N)cc(OC)c1OC`, the 50% inhibitory concentration (IC50) in test [1] stood at 70.3 nM; in [2], 73.7 nM.
Turning to `COc1cc(C(=O)c2cc(-c3ccc(C)cc3)sc2N)cc(OC)c1OC`, the IC50 in test [3] worked out at 1100 nM; in [1], 4.72 nM; in test [2], 3.52 nM. Further, the Activity in test [5] was found to be 20.5%. Besides, the outcome in [6] was Active. The same compound had an inhibition in test [4] of 71%.
`COc1cc(C(=O)c2cc(-c3ccc(Cl)c(Cl)c3)sc2N)cc(OC)c1OC`: the IC50 in test [1] was determined as 362 nM; in test [2], 337 nM.
The like results for `COc1ccc(C(=O)c2cc(-c3ccccc3)sc2N)cc1OC` were, in that order, 85.5 nM and 537 nM.
With `COc1cc(C(=O)c2cc(-c3ccc(Cl)cc3)sc2N)cc(OC)c1OC`, the IC50 in [3] is 980 nM; in test [1], 14.7 nM; in test [2] it was 6.96 nM. The compound also showed an inhibition in test [4] of 68%.
As for `CCCCCc1cc(C(=O)c2cc(OC)c(OC)c(OC)c2)c(N)s1`, the values for the IC50 in test [1] and in [2] were 1490 nM and 1320 nM, respectively.
`COc1cc(C(=O)c2ccsc2N)cc(OC)c1OC`: the values for the IC50 in test [1] and in test [2] were 1270 nM and 3150 nM, respectively.
In the case of `COc1ccccc1-c1cc(C(=O)c2cc(OC)c(OC)c(OC)c2)c(N)s1`, the 50% inhibitory concentration (IC50) in test [1] turned out to be 7.75 nM; in [2], 9 nM.
Turning to `COc1cc(C(=O)c2c(N)sc(-c3ccccc3)c2-c2ccccc2)cc(OC)c1OC`, the IC50 was 8500 nM in test [1] and 6950 nM in test [2].
As for `COc1cc(C(=O)c2cc(-c3ccc(OC)c(OC)c3OC)sc2N)cc(OC)c1OC`, the values for the IC50 in test [1] and in test [2] were 1100 nM and 1650 nM, respectively.
The like results for `CCc1cc(C(=O)c2cc(OC)c(OC)c(OC)c2)c(N)s1` were, in that order, 9000 nM and above 10000 nM.
The like results for `COc1cc(C(=O)c2c(N)sc(C)c2C)cc(OC)c1OC` were, in that order, 790 nM and 3900 nM.
The like results for `COc1cc(C(=O)c2cc(I)sc2N)cc(OC)c1OC` were, in that order, 342 nM and 1150 nM.
With `COc1cc(C(=O)c2cc(-c3ccccc3)sc2N)cc(OC)c1OC`, the IC50 in [3] is 1900 nM; in [1], 3.75 nM; in test [2], 2.52 nM. Further, the Activity in [5] worked out at 87.5%. For the same compound, the result in test [6], in test [7] and in test [8] was Active. Moreover, the inhibition in test [4] is 60%.
For the compound `COc1ccc(/C=C\c2cc(OC)c(OC)c(OC)c2)cc1O` [COMBRETASTATIN A4], the IC50 in test [1] came to 3.6 nM; in test [2], 8.3 nM.
For the compound `COc1cc(C(=O)c2cc(-c3ccc(F)cc3)sc2N)cc(OC)c1OC`, the IC50 was 1100 nM in test [3], 2.82 nM in [1] and 2.15 nM in [2]. In addition, the figures for the Activity in [5] and in test [9] were 64.5% and “Dose-dependent effect”, respectively. Further, the result in test [6] was Active. This compound also registered an inhibition in [4] of 82%.
Take `COc1ccc(C(=O)c2cc(-c3ccccc3)sc2N)cc1`: the IC50 is 4670 nM in test [1] and above 10000 nM in [2].
`COc1cc(C(=O)c2c(-c3ccccc3)csc2N)cc(OC)c1OC`: the IC50 in test [1] and in test [2] was above 10000 nM throughout.
